Test [1] relates to Bovine brain tubulin (colchicine site). The test is described as follows: Inhibition of [3H]colchicine binding to tubulin. The conditions noted are these: tubulin 1 μM, [3H]colchicine 5 μM; for Colchicine Binding Inhibition [%], 5 μM: compound 5 μM.
For another test, the system named is K562. The test is described as follows: MTT growth inhibition, K562 chronic myelogenous leukemia cells. It counts as cell-based, human. The conditions noted are these: read-out: GI50 K562. The gist of the method:
(§1)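 Cells seeded at 8 × 10^3 per well in 96-well plates and held 18 h at 37 °C, 5% CO2. Medium then replaced with test compound in complete medium at various concentrations for 72 h continuous exposure. Viability read by MTT. GI50 is the concentration giving 50% proliferation inhibition, from dose–response curves; mean ± SE of ≥3 independent experiments. Media: leukemia lines in RPMI-1640; solid-tumour lines in DMEM with penicillin G 115 U mL−1, streptomycin and 10% FBS.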

The next test concerns HL-60. As to the kind of experiment: MTT growth inhibition, HL-60 promyelocytic leukemia cells. In kind it is cell-based, human. The note with it: read-out: GI50 HL-60. The method, boiled down: as §1
A further test relates to Bovine brain tubulin. As to the kind of experiment: Inhibition of tubulin polymerization. It counts as biochemical. The note with it: for IC50: read-out: Tubulin Assembly IC50, tubulin 10 μM, 20 min incubation, ± SD.
In the next test the test system is Hep G2. As to the kind of experiment: MTT growth inhibition, HepG2 hepatoma cells. The conditions noted are these: read-out: GI50 Hep G2. It counts as cell-based, human. The method, boiled down:
as §1

Test [2] has as its system Jurkat cells. The test is described as follows: Flow cytometric cell-cycle analysis. The conditions noted are these: 24 h treatment. In kind it is cell-based, human. The method, boiled down: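 Jurkat cells in exponential growth, 5 × 10^5 per sample, exposed to test compound at various concentrations for 24 h. Cells fixed in ice-cold 70% ethanol, treated with lysis buffer containing RNase A and 0.1% Triton X-100, then stained with PI. DNA content measured by flow cytometry and phases assigned from DNA histograms. Mean ± SEM of two independent experiments.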
In general terms: Flow cytometry measures light scatter and fluorescence of single cells or particles in a stream.

In the next test the test system is IGROV. As to the kind of experiment: MTT growth inhibition, IGROV ovarian cancer cells. It counts as cell-based, human. The note with it: read-out: GI50 IGROV. The gist of the method: as §1
Another test has as its system HeLa. The test is described as follows: MTT growth inhibition, HeLa cervix carcinoma cells. In kind it is cell-based, human. The conditions noted are these: read-out: GI50 HeLa. The gist of the method:
as §1

The subject of test [3] is Jurkat cells. As to the kind of experiment: Annexin V-FITC/PI apoptosis assay. In kind it is cell-based, human. The conditions noted are these: 24 h treatment. The method, boiled down: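 Jurkat cells exposed to test compound at various concentrations for 24 or 48 h, then harvested. Co-labelled with annexin V–FITC and PI and analysed by flow cytometry (excitation 488 nm; emission 525 and 585 nm). Reported as mean percentage of annexin-V-positive cells ± SEM, three independent experiments.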

The test system of the next test is HT-29. The test is described as follows: MTT growth inhibition, HT-29 colon adenocarcinoma cells. It counts as cell-based, human. The conditions noted are these: read-out: GI50 HT-29. The method, boiled down: as §1
Another test deals with ML2. The test is described as follows: MTT growth inhibition, ML-2 myeloid leukemia cells. In kind it is cell-based, human. The note with it: read-out: GI50 ML2. The method, boiled down: as §1
For a further test, the system named is MCF-7. The test is described as follows: MTT growth inhibition, MCF-7 breast adenocarcinoma cells. It counts as cell-based, human. The note with it: read-out: GI50 MCF-7. The method, boiled down: as §1
The next test relates to RS 4;11. As to the kind of experiment: MTT growth inhibition, RS 4. It counts as cell-based, human. The note with it: read-out: GI50 RS 4;11. The method, boiled down:
as §1

The next test relates to Jurkat. As to the kind of experiment: MTT growth inhibition, Jurkat T-leukemia cells. It counts as cell-based, human. The conditions noted are these: read-out: GI50 Jurkat. The method, boiled down: as §1
Another test concerns ARO. The test is described as follows: MTT growth inhibition, ARO anaplastic thyroid cells. In kind it is cell-based, human. The conditions noted are these: read-out: GI50 ARO. The method, boiled down: as §1
The subject of the next test is solid tumor cells. As to the kind of experiment: MTT growth inhibition, solid tumor cell lines. In kind it is cell-based. The note with it: Homo sapiens, 72 h, read-out: GI50, solid tumor cells. The method, boiled down: as §1
The test system of another test is leukemia cells. The test is described as follows: MTT growth inhibition, leukemia cell lines. The note with it: 72 h, MTT. It counts as cell-based, human. The method, boiled down: as §1
The mark [4] stands for this setting: Homo sapiens, Thyroid cell, 72 h.

Consider five molecules from PMC2921709 (ChemMedChem, 2010).

Like-named read-outs stand apart in the source and are kept apart here.

For the molecule `COc1ccc(/C=C\c2cc(OC)c(OC)c(OC)c2)cc1O` [CA-4, combretastatin A-4, reference compound], in [1] (compound 1 μM), the “Colchicine Binding Inhibition [%], 1 μM” value is 84 ± 3%. Also, the “Colchicine Binding Inhibition [%], 5 μM” value in test [1] stood at 98 ± 0.3%.

As for `CCn1ccc2c3c(=O)cc(-c4cccnc4)[nH]c3ccc21` [Compound 13, 3-Ethyl-7-(pyridin-3-yl)-3H-pyrrolo[3,2-f]quinolin-9(6H)-one], the GI50 with K562 (Homo sapiens, K562, 72 h) is 240 ± 30 nM; in the test on HL-60 (Homo sapiens, HL-60, 72 h) it was 30 ± 2 nM; in the test on Hep G2 (Homo sapiens, HepG2, 72 h), 500 ± 50 nM; with IGROV (Homo sapiens, IGROV, 72 h) it was 650 ± 150 nM; in the test with HeLa (Homo sapiens, HeLa, 72 h) it was 400 ± 50 nM; in the test with HT-29 (Homo sapiens, HT-29, 72 h), 850 ± 140 nM. Also, the GI50 with ML2 (Homo sapiens, ML-2, 72 h) is 300 ± 40 nM; with MCF-7 (Homo sapiens, MCF7, 72 h), 850 ± 150 nM; in the test on RS 4;11 (Homo sapiens, RS4-11, 72 h) it was 40 ± 7 nM; with Jurkat (Homo sapiens, Jurkat, 72 h) it was 50 ± 4 nM; in the test with ARO (setting [4]) it was 450 ± 70 nM. In [1], the “Colchicine Binding Inhibition [%], 5 μM” value was determined as 23 ± 6%. For the same molecule, in test [1] (compound 50 μM), the “Colchicine Binding Inhibition [%], 50 μM” value is listed as 65 ± 0.3%. Also, the IC50 in the test with Bovine brain tubulin came to 2400 ± 400 nM. The “effect on cell-cycle progression (G2/M arrest, in words)” value with Jurkat cells [2] is on record as “only induced G2/M arrest at yet higher concentrations”. For the same molecule, the “induction of apoptotic (annexin-V-positive) cells, in words” value in the test on Jurkat cells [3] is on record as “lower efficacy”.

For `CCn1cc(C)c2c3c(=O)cc(-c4ccccc4)[nH]c3ccc21` [Compound 17, 3-Ethyl-1-methyl-7-phenyl-3H-pyrrolo[3,2-f]quinolin-9(6H)-one], the 50% growth inhibitory concentration (GI50) was 27300 ± 340 nM with K562 (Homo sapiens, K562, 72 h); 17500 ± 2300 nM in the test on HL-60 (Homo sapiens, HL-60, 72 h); 5800 ± 1100 nM in the test on Hep G2 (Homo sapiens, HepG2, 72 h); over 50000 nM in the test with IGROV (Homo sapiens, IGROV, 72 h); 4500 ± 800 nM in the test on HeLa (Homo sapiens, HeLa, 72 h); over 50000 nM with HT-29 (Homo sapiens, HT-29, 72 h). For the same molecule, the GI50 with ML2 (Homo sapiens, ML-2, 72 h) is 14400 ± 2300 nM; in the test with MCF-7 (Homo sapiens, MCF7, 72 h), over 50000 nM; in the test on RS 4;11 (Homo sapiens, RS4-11, 72 h), 6500 ± 1000 nM; with Jurkat (Homo sapiens, Jurkat, 72 h), 8000 ± 1200 nM; in the test with ARO (setting [4]) it was over 50000 nM.

With `CCn1cc(C#N)c2c3c(=O)cc(-c4ccccc4)[nH]c3ccc21` [Compound 21, 3-Ethyl-9-oxo-7-phenyl-6,9-dihydro-3H-pyrrolo[3,2-f]quinoline-1-carbonitrile], the GI50 was 460 ± 8 nM with K562 (Homo sapiens, K562, 72 h); 210 ± 10 nM with HL-60 (Homo sapiens, HL-60, 72 h); over 50000 nM in the test on Hep G2 (Homo sapiens, HepG2, 72 h); over 50000 nM in the test with IGROV (Homo sapiens, IGROV, 72 h); over 50000 nM in the test with HeLa (Homo sapiens, HeLa, 72 h); over 50000 nM in the test on HT-29 (Homo sapiens, HT-29, 72 h). Further, the GI50 with solid tumor cells is over 50000 nM; in the test with ML2 (Homo sapiens, ML-2, 72 h), 550 ± 30 nM; with MCF-7 (Homo sapiens, MCF7, 72 h), over 50000 nM; in the test on RS 4;11 (Homo sapiens, RS4-11, 72 h), 130 ± 20 nM; in the test with Jurkat (Homo sapiens, Jurkat, 72 h) it was 300 ± 10 nM; in the test with ARO (setting [4]), over 50000 nM. Moreover, the “activity in the leukemia lines (concentration level, in words)” value in the test with leukemia cells was “sub-micromolar”.

Consider `CCn1cc(C(N)=O)c2c3c(=O)cc(-c4ccccc4)[nH]c3ccc21` [Compound 22, 3-Ethyl-9-oxo-7-phenyl-6,9-dihydro-3H-pyrrolo[3,2-f]quinoline-1-caboxamide], for which the GI50 was 1700 ± 500 nM with K562 (72 h exposure, MTT, mean ± SE); 320 ± 30 nM in the test on HL-60 (72 h exposure, MTT, mean ± SE); over 50000 nM with Hep G2 (72 h exposure, MTT, mean ± SE); over 50000 nM in the test with IGROV (72 h exposure, MTT, mean ± SE); over 50000 nM in the test with HeLa (72 h exposure, MTT, mean ± SE); over 50000 nM with HT-29 (72 h exposure, MTT, mean ± SE). Besides, the GI50 with ML2 (72 h exposure, MTT, mean ± SE) was 90 ± 20 nM; in the test with MCF-7 (72 h exposure, MTT, mean ± SE), over 50000 nM; in the test with RS 4;11 (72 h exposure, MTT, mean ± SE), 30 ± 2 nM; with Jurkat (72 h exposure, MTT, mean ± SE) it was 50 ± 6 nM; with ARO (72 h exposure, MTT, mean ± SE) it was over 50000 nM. The “inhibition of tubulin assembly at the highest concentration” value in the test with Bovine brain tubulin (compound 40 μM) is given as “less than 50%”. In the test on Bovine brain tubulin, the IC50 is over 40000 nM. Further, the “effect on cell-cycle progression (G2/M arrest, in words)” value with Jurkat cells [2] was “only induced G2/M arrest at yet higher concentrations”. Moreover, in the test with Jurkat cells [3], the “induction of apoptotic (annexin-V-positive) cells, in words” value is given as “lower efficacy”. Further, in the test with leukemia cells, the “activity in the leukemia lines (concentration level, in words)” value is given as “sub-micromolar”.

The GI50 is the concentration at which growth is held to half of that of the control. The term IC50 denotes the concentration that gives 50% inhibition.
